According to ChEMBL document CHEMBL1152892, “Synthesis and biological evaluation of 3,6-disubstituted [1,2,4]triazolo[3,4-b][1,3,4]thiadiazole derivatives as a novel class of potential anti-tumor agents” (Eur J Med Chem, 2009):
Active and inactive are the calls of the source. No cut-off for these calls is given here.

Assays:
[1] = Inhibition of CDK4/Cyclin D
[2] = target: Cyclin-dependent kinase 2 (Homo sapiens, UniProt P24941); assay: Inhibition of CDK2/Cyclin A
[3] = target: Cyclin-dependent kinase 1/cyclin B1 (Homo sapiens, UniProt P06493); assay: Inhibition of CDK1/Cyclin B; format: protein-complex assay
Chain of Cyclin-dependent kinase 1/cyclin B1 (P06493 whole entry): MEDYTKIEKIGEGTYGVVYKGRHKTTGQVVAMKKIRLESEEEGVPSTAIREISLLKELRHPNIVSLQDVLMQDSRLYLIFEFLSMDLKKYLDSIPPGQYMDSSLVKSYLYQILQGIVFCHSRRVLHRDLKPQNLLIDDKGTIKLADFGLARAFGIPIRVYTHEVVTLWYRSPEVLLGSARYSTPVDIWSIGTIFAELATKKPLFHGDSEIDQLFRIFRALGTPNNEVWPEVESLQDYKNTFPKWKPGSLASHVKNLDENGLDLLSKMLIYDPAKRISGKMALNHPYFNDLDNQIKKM
Chain of Cyclin-dependent kinase 1/cyclin B1 (P14635 whole entry, further chain): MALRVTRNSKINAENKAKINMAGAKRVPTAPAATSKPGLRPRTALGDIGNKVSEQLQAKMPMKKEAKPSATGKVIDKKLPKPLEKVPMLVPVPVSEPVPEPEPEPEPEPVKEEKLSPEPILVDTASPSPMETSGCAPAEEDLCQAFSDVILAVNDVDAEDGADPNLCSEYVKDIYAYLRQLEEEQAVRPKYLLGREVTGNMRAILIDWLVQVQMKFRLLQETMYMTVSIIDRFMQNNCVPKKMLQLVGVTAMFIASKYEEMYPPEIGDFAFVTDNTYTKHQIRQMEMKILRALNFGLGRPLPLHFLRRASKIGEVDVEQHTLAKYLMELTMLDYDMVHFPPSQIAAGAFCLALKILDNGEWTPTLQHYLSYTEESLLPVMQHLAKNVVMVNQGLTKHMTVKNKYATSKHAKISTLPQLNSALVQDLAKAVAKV

SF-268 = assay: Cytotoxicity against human SF268 cells after 48 hrs by sulforhodamine B assay; format: functional
In short: (§1)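 NCI human tumor panel. Cells in RPMI 1640 with 5% FBS and 2 mM L-glutamine, 5000–40,000 cells/well by growth characteristics, 24 h preincubation at 37 °C. Compound added at time zero at five 10-fold dilutions, top concentration agent-dependent. Incubated 48 h (5% CO2, 100% humidity), then sulforhodamine B stain and plate-reader OD. GI50 and TGI are the concentrations giving 50% and total growth inhibition, in µM.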

HCC 2998 = assay: Cytotoxicity against human HCC2998 cells after 48 hrs by sulforhodamine B assay; format: functional; in short: as §1
CAKI-1 = assay: Cytotoxicity against human Caki1 cells after 48 hrs by sulforhodamine B assay; format: functional; details: for GI50: CAKI-1, 48 h; in short: as §1
NCI-H226 = assay: Cytotoxicity against human NCI-H226 cells after 48 hrs by sulforhodamine B assay; format: functional; details: for GI50: NCI-H226, 48 h; in short: as §1
NCI-H322M = assay: Cytotoxicity against human NCI-H322M cells after 48 hrs by sulforhodamine B assay; format: functional; in short: as §1
TK-10 = assay: Cytotoxicity against human TK10 cells after 48 hrs by sulforhodamine B assay; format: functional; in short: as §1
HOP-92 = assay: Cytotoxicity against human HOP92 cells after 48 hrs by sulforhodamine B assay; format: functional; details: for GI50: HOP-92, 48 h; in short: as §1
UACC-62 = assay: Cytotoxicity against human UACC62 cells after 48 hrs by sulforhodamine B assay; format: functional; in short: as §1
RPMI8266 = assay: (§2) Cytotoxicity against human […] cells after 48 hrs by sulforhodamine B assay; format: functional; in short: as §1
BT-549 = assay: Cytotoxicity against human BT549 cells after 48 hrs by sulforhodamine B assay; format: functional; details: for GI50: BT-549, 48 h; in short: as §1
SNB-75 = assay: Cytotoxicity against human SNB75 cells after 48 hrs by sulforhodamine B assay; format: functional; in short: as §1
OVCAR-4 = assay: Cytotoxicity against human OVCAR4 cells after 48 hrs by sulforhodamine B assay; format: functional; in short: as §1
HOP-62 = assay: Cytotoxicity against human HOP62 cells after 48 hrs by sulforhodamine B assay; format: functional; details: for GI50: HOP-62, 48 h; in short: as §1
OVCAR-3 = assay: Cytotoxicity against human OVCAR-3 cells after 48 hrs by sulforhodamine B assay; format: functional; details: for GI50: OVCAR-3, 48 h; in short: as §1
LOX IMVI = assay: Cytotoxicity against human LOXIMVI cells after 48 hrs by sulforhodamine B assay; format: functional; in short: as §1
MCF7 [4] = assay: Cytotoxicity against human MCF7 cells after 48 hrs by sulforhodamine B assay; format: functional; in short: as §1
CCRF-CEM = assay: Cytotoxicity against human CCRF-CEM cells after 48 hrs by sulforhodamine B assay; format: functional; in short: as §1
HCT-116 [5] = assay: Cytotoxicity against human HCT116 cells after 48 hrs by sulforhodamine B assay; format: functional; details: for GI50: HCT-116, 48 h; in short: as §1
KM12 = assay: Cytotoxicity against human KM12 cells after 48 hrs by sulforhodamine B assay; format: functional; details: for GI50: KM12, 48 h; in short: as §1
SR = assay: Cytotoxicity against human SR cells after 48 hrs by sulforhodamine B assay; format: functional; in short: as §1
ACHN = assay: Cytotoxicity against human ACHN cells after 48 hrs by sulforhodamine B assay; format: functional; in short: as §1
SF-539 = assay: Cytotoxicity against human SF539 cells after 48 hrs by sulforhodamine B assay; format: functional; in short: as §1
A498 = assay: Cytotoxicity against human A498 cells after 48 hrs by sulforhodamine B assay; format: functional; in short: as §1
MCF7 [6] = assay: Antitumor activity against human MCF7 cells assessed as cell growth at 10 uM after 48 hrs by sulforhodamine B assay; format: functional; details: MCF7, 48 h, read-out: Activity
In short: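 NCI primary screen, single concentration 10^-5 M against MCF7, NCI-H460 and SF-268. Cells in RPMI 1640 with 5% FBS and 2 mM L-glutamine, seeded at 5000–40,000 cells/well by cell type, preincubated 24 h at 37 °C. Compound added at time zero, then 48 h incubation (5% CO2, 100% humidity). Growth read by sulforhodamine B optical density, reported as growth percentage.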

[7] = (§3) Cytotoxicity against human Hs 578T cells after 48 hrs by sulforhodamine B assay; format: functional; in short: as §1
HCT-116 [8] = assay: Antitumor activity against human HCT116 cells xenografted in nude mouse; format: functional, cell-based
HCT-15 = assay: Cytotoxicity against human HCT15 cells after 48 hrs by sulforhodamine B assay; format: functional; in short: as §1
[9] = as §2; format: functional; in short: as §1
Hs-578T = assay: as §3; format: functional; in short: as §1

Molecule S=c1[nH]c(=S)c2c(Cc3nn4c(Cc5ccccc5)nnc4s3)n[nH]c2[nH]1 has an IC50 [1] of over 48 µM, an IC50 [2] of 24 µM and an IC50 [3] of 14 µM.

For Sc1nn2c(COc3ccc(Cl)cc3)nnc2s1, the pGI50 (SF-268) was “inactive”, the pGI50 (HCC 2998) was “inactive” and the pGI50 (CAKI-1) was “inactive”. The GI50 (NCI-H226) was 89.1 µM, the pGI50 (NCI-H322M) was “inactive” and the pGI50 (TK-10) was “inactive”. The GI50 (HOP-92) was 79.4 µM, the pGI50 (UACC-62) was “inactive” and the pGI50 (RPMI8266) was “inactive”. For the same molecule, the GI50 (BT-549) was 79.4 µM, the pGI50 (SNB-75) was “inactive” and the pGI50 (OVCAR-4) was “inactive”. The IC50 [2] was 0.4 µM, the pGI50 (HOP-62) was “inactive” and the GI50 (OVCAR-3) was 81.3 µM. The pGI50 (LOX IMVI) was “inactive”, the pGI50 (MCF7 [4]) was “inactive” and the GI50 (CCRF-CEM) was 97.7 µM. For the same molecule, the GI50 (HCT-116 [5]) was over 100 µM, the IC50 [3] was 0.9 µM and the pGI50 (KM12) was “inactive”. For the same molecule, the GI50 (SR) was 95.5 µM, the pGI50 (ACHN) was “inactive” and the pGI50 (SF-539) was “inactive”. The pGI50 (A498) was “inactive”, the growth at 10 µM (MCF7 [6]) was 0% and the GI50 [7] was 87.1 µM.

In the case of Clc1ccc(OCc2nnc3sc(SSc4nn5c(COc6ccc(Cl)cc6)nnc5s4)nn23)cc1, the pGI50 (SF-268) is reported as “inactive”, the GI50 (HCC 2998; HCC 2998, 48 h) is reported as 16.2 µM and the GI50 (CAKI-1) is reported as 77.6 µM. The Activity (HCT-116 [8]) was “inactive”, the GI50 (NCI-H226) was 87.1 µM and the GI50 (TK-10; TK-10, 48 h) was 72.4 µM. The GI50 (HOP-92) was 18.2 µM, the GI50 (UACC-62; UACC-62, 48 h) was 44.7 µM and the GI50 (HCT-15; HCT-15, 48 h) was 87.1 µM. The GI50 [9] was 44.7 µM, the GI50 (BT-549) was 47.9 µM and the pGI50 (SNB-75) was “inactive”. It also gave a GI50 (OVCAR-4; OVCAR-4, 48 h) of 46.8 µM, an IC50 [1] of 8 µM and an IC50 [2] of 0.82 µM. For the same molecule, the GI50 (HOP-62) was 66.1 µM, the GI50 (OVCAR-3) was 35.5 µM and the GI50 (MCF7 [4]; MCF7, 48 h) was 44.7 µM. The GI50 (CCRF-CEM) was 75.9 µM, the pGI50 (HCT-116 [5]) was “inactive” and the IC50 [3] was 11 µM. For the same molecule, the pGI50 (KM12) was “inactive”, the GI50 (SR) was 14.1 µM and the pGI50 (ACHN) was “inactive”. The pGI50 (SF-539) was “inactive”, the GI50 (A498; A498, 48 h) was 28.8 µM and the growth at 10 µM (MCF7 [6]) was 147%. For the same molecule, the pGI50 (Hs-578T) was “inactive”.

Work on Sc1nn2c(Cc3ccccc3)nnc2s1 yielded an IC50 [1] of 37 µM, an IC50 [2] of 23 µM and an IC50 [3] of 25 µM.

For Cc1nnc2sc(-c3ccc(N)cc3)nn12, the pGI50 (SF-268) was “inactive”, the pGI50 (HCC 2998) was “inactive” and the pGI50 (CAKI-1) was “inactive”. The pGI50 (NCI-H226) was “inactive”, the pGI50 (NCI-H322M) was “inactive” and the pGI50 (UACC-62) was “inactive”. The pGI50 (HCT-15) was “inactive”, the pGI50 (RPMI8266) was “inactive” and the GI50 (BT-549) was over 100 µM. For the same molecule, the GI50 (SNB-75; SNB-75, 48 h) was 21.4 µM, the pGI50 (OVCAR-4) was “inactive” and the IC50 [1] was over 120 µM. For the same molecule, the IC50 [2] was 0.57 µM, the GI50 (HOP-62) was 87.1 µM and the pGI50 (OVCAR-3) was “inactive”. For the same molecule, the pGI50 (LOX IMVI) was “inactive”, the pGI50 (MCF7 [4]) was “inactive” and the pGI50 (CCRF-CEM) was “inactive”. The IC50 [3] was over 120 µM, the GI50 (KM12) was over 100 µM and the pGI50 (SR) was “inactive”. For the same molecule, the pGI50 (ACHN) was “inactive”, the pGI50 (SF-539) was “inactive” and the pGI50 (A498) was “inactive”. The growth at 10 µM (MCF7 [6]) was 119% and the GI50 [7] was 89.1 µM.

With NNc1nn2c(Cc3ccccc3)nnc2s1 the IC50 [1] was over 48 µM, the IC50 [2] was over 28 µM and the IC50 [3] was over 120 µM.

In the case of Cc1nnc2sc(SSc3nn4c(C)nnc4s3)nn12, the IC50 [1] is reported as 11 µM, the IC50 [2] is reported as 23 µM and the IC50 [3] is reported as 6.8 µM.

For Cc1nnc2sc(SCc3ccccc3)nn12, the IC50 [1] was over 120 µM, the IC50 [2] was 16 µM and the IC50 [3] was over 48 µM.

For Cc1nnc2sc(Cc3sc(N)nc3O)nn12, the pGI50 (SF-268) was “inactive”, the pGI50 (HCC 2998) was “inactive” and the GI50 (CAKI-1) was 63.1 µM. For the same molecule, the GI50 (NCI-H226) was 77.6 µM, the GI50 (NCI-H322M) was 87.1 µM and the pGI50 (TK-10) was “inactive”. The pGI50 (HOP-92) was “inactive”, the pGI50 (UACC-62) was “inactive” and the pGI50 (HCT-15) was “inactive”. The pGI50 (BT-549) was “inactive”, the pGI50 (SNB-75) was “inactive” and the pGI50 (OVCAR-4) was “inactive”. The IC50 [1] was 12 µM, the IC50 [2] was 0.25 µM and the pGI50 (HOP-62) was “inactive”. The pGI50 (OVCAR-3) was “inactive”, the pGI50 (LOX IMVI) was “inactive” and the pGI50 (MCF7 [4]) was “inactive”. The pGI50 (CCRF-CEM) was “inactive”, the GI50 (HCT-116 [5]) was 83.2 µM and the IC50 [3] was 12 µM. For the same molecule, the GI50 (KM12) was 97.7 µM, the pGI50 (SR) was “inactive” and the pGI50 (ACHN) was “inactive”. The pGI50 (SF-539) was “inactive”, the pGI50 (A498) was “inactive” and the growth at 10 µM (MCF7 [6]) was 130%. For the same molecule, the pGI50 (Hs-578T) was “inactive”.

Molecule Cc1nnc2sc(S)nn12 has an IC50 [1] of 23 µM, an IC50 [2] of 6.8 µM and an IC50 [3] of 19 µM.

Clc1ccc(OCc2nnc3sc(SCc4ccccc4)nn23)cc1 showed an IC50 [1] of 37 µM, an IC50 [2] of over 28 µM and an IC50 [3] of over 120 µM.

Molecule Cc1nnc2sc(Cc3n[nH]c4[nH]c(=S)[nH]c(=S)c34)nn12 has an IC50 [1] of 10 µM, an IC50 [2] of 24 µM and an IC50 [3] of over 48 µM.
